Laboratory results published in ChEMBL document CHEMBL1124180, “Asymmetric synthesis and properties of the enantiomers of the antibacterial agent 7-(3-aminopyrrolidin-1-yl)-1-(2,4-difluorophenyl)-1,4-dihydro-6- fluoro-4-oxo-1,8-naphthyridine-3-carboxylic acid hydrochloride” (J Med Chem, 1988).

Assays:
Acinetobacter sp. = experiment: In vitro activity against Acinetobacter sp.(CMX 669).; type: functional
Summary of the method: (§1)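 MIC determined by agar dilution on brain-heart infusion agar under aerobic conditions.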

Staphylococcus aureus [1] = experiment: In vitro activity against Staphylococcus aureus(45); type: functional; summary of the method: as §1
Pseudomonas aeruginosa [2] = experiment: In vitro activity against Pseudomonas aeruginosa (K799/WT).; type: functional; summary of the method: as §1
Staphylococcus aureus [3] = experiment: In vitro activity against Staphylococcus aureus(ATCC 6538P); type: functional; summary of the method: as §1
[4] = system: Bacteroides thetaiotaomicron; experiment: In vitro activity against Bacteroides thetaiotaomicron (106); type: functional
Summary of the method: (§2)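 MIC determined under anaerobic conditions on Wilkins-Chalgren agar.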

Clostridium perfringens [5] = experiment: In vitro activity against Clostridium perfringens (788); type: functional
Summary of the method: (§3)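 MIC for anaerobic bacteria, measured on Wilkins-Chalgren agar.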

Phocaeicola vulgatus [6] = experiment: In vitro activity against Bacteroides vulgatus(792); type: functional; summary of the method: as §2
Providencia stuartii = experiment: In vitro activity against Providencia stuartii (CMX 640); type: functional; summary of the method: as §1
Prevotella bivia = experiment: In vitro activity against Bacteroides bivius(B 6140); type: functional; summary of the method: as §2
Mus musculus [7] = experiment: In vivo activity against Staphylococcus aureus NCTC 10649, administered sc ( each compound tested at 3 doses with 10 animals); type: functional
Summary of the method: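 Mice were challenged intraperitoneally with the organism. The compound was given subcutaneously as a total dose split into equal portions at 1 and 5 h post-infection. Three doses were used, with 10 animals per dose.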

Finegoldia magna = experiment: In vitro activity against Peptococcus magnus (ATCC 29328); type: functional; summary of the method: as §2
Streptococcus pyogenes [8] = experiment: In vitro activity against Streptococcus pyogenes (EES61); type: functional; summary of the method: as §1
Escherichia coli [9] = experiment: In vitro activity against Escherichia coli (H560); type: functional
Summary of the method: (§4)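 MIC for aerobic bacteria, measured on brain-heart infusion agar.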

Staphylococcus aureus [10] = experiment: In vitro activity against Staphylococcus aureus(CMX 503A); type: functional; summary of the method: as §1
Mus musculus [11] = experiment: In vivo activity against Pseudomonas aeruginosa A5007 (100X LD50), administered po( each compound tested at 3 doses with 10 animals); type: functional
Summary of the method: (§5)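 Mice were challenged intraperitoneally with the organism. The compound was given orally as a total dose split into equal portions at 1 and 5 h post-infection. Three doses were used, with 10 animals per dose.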

[12] = Solubility in aqueous media urine, pH 5.7; type: physicochemical; settings: read-out: S
Pseudomonas aeruginosa [13] = experiment: In vitro activity against Pseudomonas aeruginosa (BMH10); type: functional; summary of the method: as §1
Escherichia coli [14] = experiment: In vitro activity against Escherichia coli (DC-2); type: functional; summary of the method: as §4
Hoylesella loescheii = experiment: In vitro activity against Bacteroides loescheii (ATCC 15930).; type: functional; summary of the method: as §2
Clostridium perfringens [15] = experiment: In vitro activity against Clostridium perfringens (104AT13124); type: functional; summary of the method: as §3
[16] = Solubility in aqueous media urine, pH 6.3; type: physicochemical; settings: read-out: S
Phocaeicola vulgatus [17] = experiment: In vitro activity against Bacteroides vulgatus(SFBC 2375); type: functional; summary of the method: as §2
Clostridium perfringens [18] = experiment: In vitro activity against Clostridium perfringens (SFBC 2026); type: functional; summary of the method: as §3
Cutibacterium acnes = experiment: In vitro activity against Propionibacterium acnes (132); type: functional; summary of the method: as §2
Streptococcus equinus = experiment: In vitro activity against Streptococcus bovis (A5169).; type: functional; summary of the method: as §1
Fusobacterium = experiment: In vitro activity against Fusobacterium sp.(GS-10); type: functional; summary of the method: as §2
Escherichia coli [19] = experiment: In vitro activity against Escherichia coli (SS).; type: functional; summary of the method: as §4
Micrococcus luteus = experiment: In vitro activity against Micrococcus luteus (ATCC 9341); type: functional; summary of the method: as §1
[20] = system: Peptoniphilus asaccharolyticus; experiment: In vitro activity against Peptococcus asaccharolyticus (ATCC 14963).; type: functional; summary of the method: as §2
Mus musculus [21] = experiment: In vivo activity against Staphylococcus aureus NCTC 10649, administered po( each compound tested at 3 doses with 10 animals); type: functional; summary of the method: as §5
[22] = system: Peptostreptococcus anaerobius; experiment: In vitro activity against Peptostreptococcus anaerobius (ATCC 27337); type: functional; summary of the method: as §2
Klebsiella pneumoniae = experiment: In vitro activity against Klebsiella pneumoniae (ATCC 8045).; type: functional; summary of the method: as §1
[23] = system: Bacteroides thetaiotaomicron; experiment: In vitro activity against Bacteroides thetaiotaomicron (ATCC 29741); type: functional; summary of the method: as §2
Burkholderia cepacia = experiment: In vitro activity against Pseudomonas cepacia (296I); type: functional; summary of the method: as §1
Streptococcus pyogenes [24] = experiment: In vitro activity against Streptococcus pyogenes(930 CONST).; type: functional; summary of the method: as §1
Veillonella parvula = experiment: In vitro activity against Veillonella parvula (ATCC 10790); type: functional
Summary of the method: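 Anaerobic MICs measured by agar dilution on Wilkins-Chalgren agar.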

Clostridioides difficile = experiment: In vitro activity against Clostridium difficile (ATCC 17857); type: functional

Cl.N[C@H]1CCN(c2nc3c(cc2F)c(=O)c(C(=O)O)cn3-c2ccc(F)cc2F)C1
MIC (Acinetobacter sp.): 0.05 µg/mL
MIC (Staphylococcus aureus [1]): 0.1 µg/mL
MIC (Pseudomonas aeruginosa [2]): 0.1 µg/mL
MIC (Staphylococcus aureus [3]): 0.02 µg/mL
MIC [4]: 0.5 µg/mL
MIC (Clostridium perfringens [5]): 0.12 µg/mL
MIC (Phocaeicola vulgatus [6]): 0.5 µg/mL
MIC (Providencia stuartii): 1.56 µg/mL
MIC (Prevotella bivia): 0.5 µg/mL
ED50 (Mus musculus [7]): 0.4 mg/kg
MIC (Finegoldia magna): 0.06 µg/mL
MIC (Streptococcus pyogenes [8]): 0.1 µg/mL
MIC (Escherichia coli [9]): 0.01 µg/mL
MIC (Staphylococcus aureus [10]): 0.05 µg/mL
ED50 (Mus musculus [11]): 11.5 mg/kg
solubility [12]: 27.5 µg/mL
MIC (Pseudomonas aeruginosa [13]): 0.05 µg/mL
MIC (Escherichia coli [14]): 0.2 µg/mL
MIC (Hoylesella loescheii): 1 µg/mL
MIC (Clostridium perfringens [15]): 0.12 µg/mL
solubility [16]: 20.7 µg/mL
MIC (Phocaeicola vulgatus [17]): 0.25 µg/mL
MIC (Clostridium perfringens [18]): 0.12 µg/mL
MIC (Cutibacterium acnes): 2 µg/mL
MIC (Streptococcus equinus): 0.2 µg/mL
MIC (Fusobacterium): 0.25 µg/mL
MIC (Escherichia coli [19]): 2 ng/mL
MIC (Micrococcus luteus): 0.78 µg/mL
MIC [20]: 0.12 µg/mL
ED50 (Mus musculus [21]): 0.8 mg/kg
MIC [22]: 0.12 µg/mL
MIC (Klebsiella pneumoniae): 0.01 µg/mL
MIC [23]: 0.5 µg/mL
MIC (Burkholderia cepacia): 3.1 µg/mL
MIC (Streptococcus pyogenes [24]): 0.1 µg/mL
MIC (Veillonella parvula): 0.25 µg/mL
MIC (Clostridioides difficile): 1 µg/mL
